Measurements collected from several papers.
Protocols differ between the studies behind these lines.
Target: Serine/threonine-protein kinase ULK3 (ULK3, Homo sapiens, UniProt Q6PHR2)
Residues used in one study (Q6PHR2 1-472): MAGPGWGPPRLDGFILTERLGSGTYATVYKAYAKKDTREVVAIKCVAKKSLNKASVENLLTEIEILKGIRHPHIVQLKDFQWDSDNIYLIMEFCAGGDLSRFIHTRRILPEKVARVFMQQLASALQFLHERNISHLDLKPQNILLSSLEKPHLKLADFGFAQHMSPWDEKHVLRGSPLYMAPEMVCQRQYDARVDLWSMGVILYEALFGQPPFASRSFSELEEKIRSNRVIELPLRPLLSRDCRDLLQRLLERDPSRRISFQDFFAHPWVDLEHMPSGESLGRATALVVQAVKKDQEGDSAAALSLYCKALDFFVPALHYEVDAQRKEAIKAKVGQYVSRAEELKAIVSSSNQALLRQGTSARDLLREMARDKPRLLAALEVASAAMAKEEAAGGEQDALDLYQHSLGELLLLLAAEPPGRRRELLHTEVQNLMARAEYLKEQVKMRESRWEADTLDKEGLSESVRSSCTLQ

SMILES | read-out | mode | method | concentration | endpoint | result
Cc1ccc(C(=O)Nc2ccc(CN3CCN(C)CC3)c(C(F)(F)F)c2)cc1C#Cc1cnc2cccnn12 | enzyme activity | inhibitor | – | 23.5 nM | remaining activity | 61%
COc1cc(-c2cn(C3CCc4ccccc4N(CC(F)(F)F)C3=O)nn2)ccc1-n1ccc(C)n1 (centres unmarked) | cell-free assay | – | competition with immobilised ligand | 1 µM | remaining binding | 61%
COc1cc2ncnc(Nc3ccc(F)c(Cl)c3)c2cc1OCCCN1CCOCC1 | cell-free assay | – | – | 0.5 µM | remaining signal | 108%
CCCS(=O)(=O)Nc1ccc(F)c(C(=O)c2c[nH]c3ncc(-c4ccc(Cl)cc4)cc23)c1F | enzyme activity | inhibitor | – | 1 µM | inhibition | < 10%
Cc1sc(C(=O)NC2COC2)cc1-n1cc(NC(=O)Nc2c(F)cccc2Cl)cn1 | enzyme activity | inhibitor | – | 10 µM | remaining activity | 105%
C[C@@H](c1cccc(C#N)c1)n1cc(Cl)cc(C(N)=O)c1=N | cell-free assay | – | competition with immobilised ligand | 1 µM | remaining binding | 75%
COc1cc2c(Nc3ccc(Br)cc3F)ncnc2cc1OCC1CCN(C)CC1 | cell-free assay | – | – | 0.5 µM | remaining signal | 105%
CCc1ccccc1C(=O)Nc1n[nH]c2c(C)c(F)c(C3C(C#N)=C(C)N(C)C(C)=C3C#N)cc12 | cell-free assay | – | competition with immobilised ligand | 1 µM | remaining binding | 82%
COc1cc2c(N3CCN(C(=O)Nc4ccc(OC(C)C)cc4)CC3)ncnc2cc1OCCCN1CCCCC1 | cell-free assay | – | – | 0.5 µM | remaining signal | 101%
Cn1nc(C(F)(F)F)cc1-c1cnc(N2CCc3cc(S(=O)(=O)Nc4c(F)cc(Cl)cc4F)cc(N4CCCC4=O)c32)nc1 | cell-free assay | – | competition with immobilised ligand | 1 µM | remaining binding | 100%
Cc1cc(NC(=O)c2cccc3cc(-c4cccc5[nH]nc(N)c45)ccc23)ccc1F | enzyme activity | inhibitor | – | 0.1 µM | activity vs control | 98%
Oc1cccc(-c2nc(N3CCOCC3)c3oc4ncccc4c3n2)c1 | cell-free assay | – | – | 0.5 µM | remaining signal | 99.7%
O=C(Nc1cnn(-c2csc(C(=O)NC3COC3)c2)c1)Nc1ccccc1Cl | enzyme activity | inhibitor | – | 5 µM | remaining activity | 111%
CC(C)(O)[C@H]1CC[C@H](Nc2ccc3ncc(-c4cccc(C(F)(F)F)c4)n3n2)CC1 | enzyme activity | inhibitor | – | 1 µM | remaining activity | 86.2%
